The values that follow come from ChEMBL document CHEMBL1121813, “Dihydrochalcone sweeteners. A study of the atypical temporal phenomena” (1981).

Common to all, as to assay type: functional
For experiment [1], the species on record is Homo sapiens. The experiment can be described thus: Experimentally determined perceived intensity of compound at a concentration of 2000 ppm (mean value). In outline:
(§1)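 Trained human sensory panel of judges tasted aqueous solutions of the compound. Samples had to be ≥95 weight % pure (HPLC, proton titration, Karl Fischer), non-mutagenic in five Salmonella typhimurium strains with and without microsomal activation, and non-toxic in a single-oral-dose mouse test. Perceived intensity (Ip) was read from time–intensity curves at 4- or 6-s intervals and averaged. Outliers at the 95% level were rejected by t-value. Values reported as mean (2Sm).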

The species entered for experiment [2] is Homo sapiens. In words: Percentage of judgments reporting an aftertaste at a concentration of 2000 ppm and character thereof. In short, it runs like this: (§2)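 Trained judges tasted aqueous solutions of the compounds, which had to be ≥95 weight percent pure and to have passed mutagenicity and single oral dose toxicity screening. The value is the percentage of panel judgments reporting an aftertaste. Where given, its character is recorded as sweet, bitter or bitter-sweet.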

The species entered for experiment [3] is Homo sapiens. The experiment can be described thus: Number of taste judgments per compound.
The species entered for experiment [4] is Homo sapiens. In words: Intensity calculated on a weight basis relative to an 85500 ppm sucrose solution at a concentration of 1011 ppm (mean value). In outline: (§3)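 Trained human panel tasted aqueous solutions of purity-checked (≥95 weight percent) compounds cleared for mutagenicity and mouse oral toxicity. Weight-basis intensity I_w = perceived intensity × (85500 ppm sucrose / compound concentration in ppm). The mean is reported with 2S_m limits; data deviating excessively at 95% confidence were rejected by the t-value method.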

For experiment [5], the species on record is Homo sapiens. In words: Other taste character at a concentration of 1011 ppm (mean value). In outline:
(§4)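 Trained human panel tasted aqueous solutions of each compound. Aftertaste is scored as the percentage of judgments reporting one, with its character coded sweet (s), bitter (b) or bitter-sweet (bs).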

The species entered for experiment [6] is Homo sapiens. The experiment can be described thus: Experimentally determined perceived intensity of compound at a concentration of 1011 ppm (mean value). In short, it runs like this:
as §1

The species named for experiment [7] is Homo sapiens. The experiment can be described thus: Intensity calculated on a molar basis relative to a 0.25 M sucrose solution at a concentration of 1011 ppm (mean value). In short, it runs like this: (§5)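 Trained human judges tasted aqueous solutions of the test compound; compounds were first required to be ≥95 weight percent pure and free of mutagenicity (five Salmonella typhimurium strains, ± microsomal activation) and of single oral dose mouse toxicity. Molar intensity I_m = perceived intensity × (0.25 M sucrose / compound molar concentration). The mean is reported with 2S_m limits; outliers were rejected at 95% confidence by t-value.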

Experiment [8] is filed under the species Homo sapiens. In words: Percentage of judgments reporting an aftertaste at a concentration of 1011 ppm and character thereof; Bitter-sweet. In outline:
as §2

The species named for experiment [9] is Homo sapiens. In words: Sour character at a concentration of 1011 ppm (mean value).
The species named for experiment [10] is Homo sapiens. In words: Salty character at a concentration of 1011 ppm (mean value).
The species named for experiment [11] is Homo sapiens. The experiment can be described thus: Bitter character at a concentration of 1011 ppm (mean value). In short, it runs like this:
(§6)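 Trained human panel tasted aqueous solutions. Each judge reported whether there was an aftertaste and its character (sweet, bitter or bitter-sweet). The value is the percentage of judgments reporting a bitter aftertaste.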

The species entered for experiment [12] is Homo sapiens. In words: Sweet character at a concentration of 1011 ppm (mean value).
Experiment [13] is filed under the species Homo sapiens. In words: Sweet / Bitter character at a concentration of 1011 ppm (mean value).
The species entered for experiment [14] is Homo sapiens. In words: Experimentally determined perceived intensity of compound at a concentration of 1090 ppm (mean value). In outline: as §1
The species named for experiment [15] is Homo sapiens. In words: Sweet / Bitter character at a concentration of 1090 ppm (mean value).
The species entered for experiment [16] is Homo sapiens. The experiment can be described thus: Percentage of judgments reporting an aftertaste at a concentration of 1090 ppm. In outline:
as §2

The species named for experiment [17] is Homo sapiens. The experiment can be described thus: Salty character at a concentration of 1090 ppm (mean value).
Experiment [18] is filed under the species Homo sapiens. The experiment can be described thus: Intensity calculated on a weight basis relative to an 85500 ppm sucrose solution at a concentration of 1090 ppm (mean value). In short, it runs like this:
as §3

The species named for experiment [19] is Homo sapiens. The experiment can be described thus: Bitter character at a concentration of 1090 ppm (mean value). In outline:
as §6

For experiment [20], the species on record is Homo sapiens. The experiment can be described thus: Sour character at a concentration of 1090 ppm (mean value).
Experiment [21] is filed under the species Homo sapiens. The experiment can be described thus: Other taste character at a concentration of 1090 ppm (mean value). In short, it runs like this: as §4
For experiment [22], the species on record is Homo sapiens. In words: Sweet character at a concentration of 1090 ppm (mean value).
The species named for experiment [23] is Homo sapiens. In words: Intensity calculated on a molar basis relative to a 0.25 M sucrose solution at a concentration of 1090 ppm (mean value). In short, it runs like this:
as §5

`COc1ccc(CNC(=O)c2c(O)cc(OCC(=O)[O-])cc2O)cc1O.[Na+]` showed an IP in the experiment filed under Homo sapiens [1] of 0. Besides, the Judgments was 0 in the experiment filed under Homo sapiens [2] and 1 in the experiment listed under Homo sapiens [3].
As for `CNc1ccc(CCC(=O)c2c(O)cc(OCC(=O)[O-])cc2O)cc1O.[Na+]`, the IP in the experiment filed under Homo sapiens [1] is given as 0. Further, the Judgments in the experiment filed under Homo sapiens [2] is listed as 0; in the experiment filed under Homo sapiens [3], 1.
Regarding `COc1ccc(/C=C/C(=O)c2ccc(OCC(=O)[O-])cc2O)cc1O.[Na+]`, the IP in the experiment filed under Homo sapiens [1] was determined as 0. The Judgments in the experiment listed under Homo sapiens [3] stood at 1.
Consider `COc1ccc(CCc2noc3cc(OCCCS(=O)(=O)[O-])cc(O)c23)cc1O.[K+]`, for which the IW in the experiment listed under Homo sapiens [4] is 41. For the same compound, the Taste character in the experiment filed under Homo sapiens [5] is listed as 21; in the experiment listed under Homo sapiens [9], 0; in the experiment filed under Homo sapiens [10], 0; in the experiment filed under Homo sapiens [11] it was 38; in the experiment listed under Homo sapiens [12], 41; in the experiment listed under Homo sapiens [13], 52. Also, the IP in the experiment filed under Homo sapiens [6] was 0.49. The IM in the experiment filed under Homo sapiens [7] is 56. The Judgments in the experiment listed under Homo sapiens [8] is 100; in the experiment filed under Homo sapiens [3], 12.
Compound `COc1ccc(CCC(=N)c2c(O)cc(OCC(=O)[O-])cc2O)cc1O.[Na+]` came in with an IP in the experiment filed under Homo sapiens [1] of 0. The results for the Judgments in the experiment listed under Homo sapiens [2] and in the experiment listed under Homo sapiens [3] were 0 and 1, respectively.
As for `COc1ccc(C2CC(=O)c3c(O)cc(OCCCS(=O)(=O)[O-])cc3O2)cc1O.[K+]` (stereo unspecified), the IP in the experiment listed under Homo sapiens [14] is 0.5. In addition, the Taste character in the experiment filed under Homo sapiens [15] is 75; in the experiment filed under Homo sapiens [17] it was 0; in the experiment filed under Homo sapiens [19], 25; in the experiment listed under Homo sapiens [20] it was 0; in the experiment filed under Homo sapiens [21], 0; in the experiment listed under Homo sapiens [22], 75. The Judgments is 0 in the experiment listed under Homo sapiens [16] and 1 in the experiment listed under Homo sapiens [3]. Further, in the experiment filed under Homo sapiens [18], the IW is recorded as 40. Besides, the IM in the experiment listed under Homo sapiens [23] is on record as 50.
With `COc1ccc(CCC(=O)c2c(O)cc(OC(CC(O)CO)C(=O)[O-])cc2O)cc1O.[Na+]` (stereo unspecified), the IP in the experiment listed under Homo sapiens [1] is on record as 0. Further, the Judgments amounted to 0 in the experiment filed under Homo sapiens [2] and 1 in the experiment listed under Homo sapiens [3].
